Consider 55 sequences from the array DNA melting data of Ke et al. (doi:10.1101/2024.01.08.574731).

Data set [1] can be described thus: folding enthalpy; higher = less favourable; fluorescence melt of hairpins on a sequencing array, two-state fit. Particulars: sodium 0.088 M. In short, it runs like this: (§1)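 Folding enthalpy and melting temperature were estimated with bootstrapped two-state fits and combined across four replicates by inverse-variance weighting, with fitted temperatures raised by 9.35 °C to match UV melts. The data were Cy3 fluorescence of library hairpins, with annealed Cy3 and quencher oligos, on a sequenced MiSeq flow cell in 50 mM Na-HEPES pH 8.0, 25 mM NaCl, imaged in 2.5 °C steps up to 60 °C and normalised to pre-quench Cy3 and control constructs.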

The nature of data set [2]: melting temperature; fluorescence melt of hairpins on a sequencing array, two-state fit, raised by 9.35 °C to match UV melts. Conditions: sodium 0.088 M. In short, it runs like this:
as §1

Consider GCACTTGGAAACAAATGC (((.(((....))).))), for which the folding enthalpy in data set [1] was -24.8 kcal/mol. For the same sequence, the Tm in data set [2] came to 35.4 °C.

As for GACATTGGAAACAACGTC (((.(((....))).))), the folding enthalpy in data set [1] was -23.2 kcal/mol. Also, the Tm in data set [2] was 34 °C.

Regarding GATCCATTAGTGGATC ((((((....)))))), the folding enthalpy in data set [1] was -36.8 kcal/mol. Also, in data set [2], the Tm came to 53 °C.

On to GTTTGGCCGAAAGGCAAC (((..(((....)))))), for which the folding enthalpy in data set [1] was -11.5 kcal/mol. Moreover, the Tm in data set [2] is 37.7 °C.

GGTAGCGAAAGCTAACC ((((((....))).))): the folding enthalpy in data set [1] was -18.7 kcal/mol. Further, in data set [2], the Tm amounted to 53.8 °C.

Take GCGTTGCGAAAGCTAGGC ((.(.((....)).).)): in data set [1], the folding enthalpy was -19.2 kcal/mol. Further, in data set [2], the Tm was 48.9 °C.

For the sequence GTCTCCGAAAGGAAAGAC ((((((....)))..))), the folding enthalpy in data set [1] is -23.1 kcal/mol. Besides, in data set [2], the Tm was 42.4 °C.

On to GCCTAACGAAAGTTCGGC (((.(((....))).))), for which the folding enthalpy in data set [1] is -34.8 kcal/mol. In addition, the Tm in data set [2] was 52.4 °C.

Consider GATCAGGGAGCTGATC ((((((....)))))), for which the folding enthalpy in data set [1] is -35.2 kcal/mol. Moreover, the Tm in data set [2] was 52.4 °C.

In the case of GACGGCGAAAGCCCTGTC ((((((....)))..))), the folding enthalpy in data set [1] is -13.6 kcal/mol. Further, the Tm in data set [2] was found to be 38.6 °C.

As to GGCAATGGAAACATCGCC (((.(((....))).))), the folding enthalpy in data set [1] was -34.7 kcal/mol. Also, the Tm in data set [2] was determined as 45.5 °C.

As for GGGGTCGAAAGACATCCC ((((((....)))..))), the folding enthalpy in data set [1] is -17.1 kcal/mol. For the same sequence, the Tm in data set [2] amounted to 46.5 °C.

For the sequence GTTGGGGGAAACCTCGAC ((.(.((....)).).)), the folding enthalpy in data set [1] was -23.5 kcal/mol. For the same sequence, in data set [2], the Tm was found to be 34.7 °C.

With GGAGACGAAAGTCCTCC ((((((....))).))), in data set [1], the folding enthalpy is -25 kcal/mol. Besides, in data set [2], the Tm worked out at 48.7 °C.

GCGTTCCCACGC ((((....)))): in data set [1], the folding enthalpy is -23.4 kcal/mol. In addition, the Tm in data set [2] amounted to 51.9 °C.

As to GATTGGCGAAAGCCCATC (((.(((....))).))), in data set [1], the folding enthalpy is -17 kcal/mol. Further, the Tm in data set [2] was determined as 38.4 °C.

For the sequence GCACAGCGAAAGCTCTGC (((.(((....))).))), the folding enthalpy in data set [1] is -25.6 kcal/mol. Further, in data set [2], the Tm came out at 40.6 °C.

On to GTGCGACGAAAGTCCCAC (((.(((....))).))), for which the folding enthalpy in data set [1] is -30.8 kcal/mol. Besides, the Tm in data set [2] turned out to be 47.4 °C.

Take GGCAGTTCGAAAGAAGCC (((..(((....)))))): the folding enthalpy in data set [1] is -16.3 kcal/mol. In data set [2], the Tm came out at 34.5 °C.

For the sequence GGGGGTGGAAACGTCCCC ((((..(....)..)))), the folding enthalpy in data set [1] is -26.2 kcal/mol. The Tm in data set [2] is 48.7 °C.

On to GATGCACCGAAAGGTATC (((..(((....)))))), for which the folding enthalpy in data set [1] was -9.42 kcal/mol. For the same sequence, the Tm in data set [2] worked out at 29 °C.

Regarding GATCACAGAGGTGATC ((((((....)))))), the folding enthalpy in data set [1] is -27.4 kcal/mol. The Tm in data set [2] is 55.9 °C.

GTAGGCGAAAGCCATAC ((((((....))).))): the folding enthalpy in data set [1] is -11.2 kcal/mol. The Tm in data set [2] was determined as 43.8 °C.

In the case of GATAGCGAAAGCTCAATC ((((((....)))..))), the folding enthalpy in data set [1] was -10.4 kcal/mol. The Tm in data set [2] is 21.7 °C.

GCGATCACTCGC ((((....)))): in data set [1], the folding enthalpy was -26 kcal/mol. Further, the Tm in data set [2] stood at 47.2 °C.

For GCACGCGAAAGCGAATGC ((((((....)))..))), in data set [1], the folding enthalpy was -18.6 kcal/mol. Also, the Tm in data set [2] was 49.2 °C.

As for GTGGTAGGAAACTACTGC (..((((....))))..), the folding enthalpy in data set [1] is -18.2 kcal/mol. Moreover, the Tm in data set [2] came out at 36.1 °C.

Consider GATCCGAGGACGGATC ((((((....)))))), for which the folding enthalpy in data set [1] was -33.9 kcal/mol. In addition, the Tm in data set [2] came to 56.5 °C.

Turning to GTACCCGCGAAAGCGTAC (((..(((....)))))), the folding enthalpy in data set [1] was -8.05 kcal/mol. In data set [2], the Tm is 25.7 °C.

Regarding GCTTTAACGAAAGTTAGC (((..(((....)))))), the folding enthalpy in data set [1] was -18.8 kcal/mol. For the same sequence, in data set [2], the Tm was 31.9 °C.

For the sequence GATCTGCTCTCAGATC ((((((....)))))), the folding enthalpy in data set [1] was -36.6 kcal/mol. In addition, the Tm in data set [2] was 48.4 °C.

Consider CGCGGAACAATCCGCG ((((((....)))))), for which the folding enthalpy in data set [1] was -37 kcal/mol. Besides, the Tm in data set [2] was determined as 61.5 °C.

As for GAAGCCGGAAACGGTTTC (((.(((....))).))), the folding enthalpy in data set [1] was -40.2 kcal/mol. Moreover, the Tm in data set [2] was determined as 49.9 °C.

For the sequence GTCCTTGGAAACAGGGAC ((((.((....)).)))), the folding enthalpy in data set [1] is -33 kcal/mol. Also, the Tm in data set [2] came out at 46.4 °C.

As for GACAACGAAAGTTGTGTC ((((((....)))..))), the folding enthalpy in data set [1] is -14.7 kcal/mol. Also, the Tm in data set [2] is 50.6 °C.

On to GCGGTGCGAAAGCGCAGC ((.(.((....)).).)), for which the folding enthalpy in data set [1] was -23.4 kcal/mol. Also, the Tm in data set [2] stood at 64.1 °C.

As for AGGCTGAAAAGCCT (((((....))))), in data set [1], the folding enthalpy is -16.9 kcal/mol. The Tm in data set [2] was found to be 62.6 °C.

For GTTCGCGGAAACGCGAGC (.(((((....))))).), the folding enthalpy in data set [1] is -15.7 kcal/mol. Besides, in data set [2], the Tm worked out at 59.2 °C.

As for GGCCTGTCGAAAGACGCC (((..(((....)))))), the folding enthalpy in data set [1] was -18.8 kcal/mol. In addition, the Tm in data set [2] was determined as 45.2 °C.

Consider GATCTGAAGCCAGATC ((((((....)))))), for which the folding enthalpy in data set [1] was -33.2 kcal/mol. Besides, the Tm in data set [2] is 45.5 °C.

For the sequence GTTAAGGGAAACCTTGAC ((.((((....)))).)), in data set [1], the folding enthalpy is -29.3 kcal/mol. Besides, the Tm in data set [2] came to 37.4 °C.

As to GATCACGGGGTGATC ((((((...)))))), the folding enthalpy in data set [1] was -33.6 kcal/mol. Besides, the Tm in data set [2] was determined as 60.3 °C.

For the sequence GATCACAGTCGTGATC ((((((....)))))), the folding enthalpy in data set [1] is -44.9 kcal/mol. In data set [2], the Tm came out at 56.2 °C.

As for GTAATGGGAAACCGTTAC ((((.((....)).)))), the folding enthalpy in data set [1] was -34.3 kcal/mol. The Tm in data set [2] worked out at 44.1 °C.

GTAGTTCGAAAGAAGTAC (((.(((....))).))): the folding enthalpy in data set [1] is -25 kcal/mol. The Tm in data set [2] is 46 °C.

With GTAGCCGGAAACGGCTGC (.(((((....))))).), the folding enthalpy in data set [1] was -15.9 kcal/mol. Moreover, the Tm in data set [2] turned out to be 60.9 °C.

Turning to GTTTCTCGAAAGAGAAC (((.(((....)))))), the folding enthalpy in data set [1] was -17.1 kcal/mol. Also, the Tm in data set [2] was 42.4 °C.

Turning to GCCCCGCGAAAGCGCTGC ((..(((....)))..)), the folding enthalpy in data set [1] is -9.38 kcal/mol. Moreover, the Tm in data set [2] turned out to be 31.6 °C.

With GTCCGCGAAAGCGTGGAC ((((((....)))..))), the folding enthalpy in data set [1] was -16.9 kcal/mol. The Tm in data set [2] worked out at 54.8 °C.

On to GGATGTGGAAACGCATTC (.(((.(....).))).), for which the folding enthalpy in data set [1] is -22.9 kcal/mol. Further, the Tm in data set [2] came out at 33.9 °C.

With GAGGCCGAAAGGCACTC ((((((....))).))), the folding enthalpy in data set [1] is -14.5 kcal/mol. For the same sequence, the Tm in data set [2] came to 54.1 °C.

For the sequence GATCTTCTCTAAGATC ((((((....)))))), the folding enthalpy in data set [1] is -35 kcal/mol. The Tm in data set [2] stood at 42.8 °C.

With GCGACATTCGC ((((...)))), the folding enthalpy in data set [1] is -14 kcal/mol. Besides, in data set [2], the Tm turned out to be 52.3 °C.

As to GAACGTGGAAACGCGTTC (((((.(....).))))), the folding enthalpy in data set [1] was -36.4 kcal/mol. In addition, in data set [2], the Tm amounted to 53.8 °C.

Turning to GATCCGGGGTCGGATC ((((((....)))))), the folding enthalpy in data set [1] was -47.9 kcal/mol. The Tm in data set [2] came out at 56.7 °C.
